The text below walks through data of ChEMBL document CHEMBL1148218, “Structures of new beta-carboline-type alkaloids with antiallergic effects from Stellaria dichotoma(1,2)” (J Nat Prod, 2004).

Where a name gives a salt, the structure may show the parent alone.

By inhibition is commonly meant the change of the read-out against control, counted positive when it falls. Usually inhibition in vivo stands for the drop in the measured response relative to a control, in per cent. A higher inhibition in vivo goes with strong suppression. In general, IC50 refers to the point on the concentration scale where inhibition reaches its midpoint.

Assay [1] deals with RBL-2H3. The assay can be described thus: Inhibition of beta-hexosaminidase in anti-DNP IgE sensitized rat RBL2H3 cells at 100 uM after 10 mins. It is filed as functional. Conditions: RBL-2H3, 10 min. In a few lines:
(§1)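 IgE-sensitized RBL-2H3 cells (2 × 10^5/well) in Siraganian buffer with 5.6 mM glucose, 1 mM CaCl2, 0.1% BSA, 10 min at 37 °C; sample in DMSO (final 0.1%) added for 10 min, then DNP-BSA (final 10 μg/mL). After 10 min supernatant reacted with 1 mM p-nitrophenyl-N-acetyl-β-D-glucosaminide, pH 4.5, 37 °C, 1 h; stopped at pH 10, A405. Percent inhibition; IC50 determined graphically.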

The next assay deals with Mus musculus. The experiment in a line: Antiallergic activity in ddY mouse ear at 200 mg/kg, po by passive cutaneous anaphylaxis reaction. It is filed as functional.
The subject of assay [2] is RBL-2H3. The assay can be described thus: Inhibition of beta-hexosaminidase in anti-DNP IgE sensitized rat RBL2H3 cells after 10 mins. Type of assay: functional, cell-based. The conditions noted are these: RBL-2H3, 10 min. The procedure, abridged:
as §1

Assay [3] deals with RBL-2H3. The assay can be described thus: Inhibition of anti-DNP IgE-induced TNFalpha production in rat RBL2H3 cells after 4 hrs by ELISA. Type of assay: functional, cell-based. The conditions noted are these: RBL-2H3, 4 h. In a few lines: (§2)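 RBL-2H3 cells (2 × 10^5/well in MEM) sensitized with anti-DNP IgE, then stimulated with DNP-BSA antigen in presence of sample; TNF-α and IL-4 in medium measured 4 h later by rat ELISA. Percent inhibition calculated; IC50 read graphically.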
On the technique in general: An ELISA detects its analyte on a solid surface through an enzyme-linked reagent.

Assay [4] has as its system RBL-2H3. The experiment in a line: Inhibition of anti-DNP IgE-induced IL4 production in rat RBL2H3 cells after 4 hrs by ELISA. It is filed as functional, cell-based. The conditions noted are these: RBL-2H3, 4 h. The procedure, abridged: as §2

For the compound `COc1cc(C=O)ccc1O` [VANILLIN], the inhibition at 100 µM in the assay on RBL-2H3 [1] was 5.9%.

Regarding `CCC(O)c1cc(OC)c2c(c1)OCO2` (configuration not stated), the inhibition at 100 µM in the assay with RBL-2H3 [1] was 1.2%.

`CCCCOC(=O)c1cc2c([nH]c3ccccc32)c([C@@H](O)CO)n1` [DICHOTOMINE D]: the inhibition at 100 µM in the assay with RBL-2H3 [1] is 11.2%.

`COc1ccc(/C=C/C(=O)Nc2ccccc2C(=O)O)cc1OC` [TRANILAST]: 200 mg/kg produced 72.4% inhibition in vivo with Mus musculus. Further, in the assay with RBL-2H3 [2], the IC50 came out at 490 µM.

Take `COc1cc(C(C)=O)ccc1O` [APOCYNIN]: the inhibition at 100 µM with RBL-2H3 [1] was 2.3%.

For the compound `O=Cc1ccc(CO)o1` [AES-103], in the assay on RBL-2H3 [1], the inhibition at 100 µM worked out at 3.4%.

Take `CN1CCC(=C2c3ccccc3CC(=O)c3sccc32)CC1` [KETOTIFEN FUMARATE]: the concentration for half-maximal inhibition (IC50) in the assay on RBL-2H3 [2] was 220 µM.

On to `COc1ccc(CCC(=O)O)cc1OC`, for which the inhibition at 100 µM in the assay with RBL-2H3 [1] stood at 2.3%.

With `COc1cc(C(=O)O)ccc1O` [VANILLIC ACID], the inhibition at 100 µM with RBL-2H3 [1] worked out at 8.4%.

Take `C[C@H](O)c1nc(C(=O)O)cc2c1[nH]c1ccccc12` [DICHOTOMINE A]: the inhibition at 100 µM in the assay on RBL-2H3 [1] was 5.9%.

As to `COC(=O)c1cc2c([nH]c3ccccc32)c([C@@H](O)CO)n1` [DICHOTOMINE C], the inhibition at 100 µM in the assay with RBL-2H3 [1] worked out at 89.2%. Moreover, the 50% inhibitory concentration (IC50) in the assay on RBL-2H3 [2] came to 62 µM; in the assay with RBL-2H3 [3], 19 µM; in the assay with RBL-2H3 [4] it was 15 µM.

As for `O=Cc1ccc(CO)[nH]1`, in the assay with RBL-2H3 [1], the inhibition at 100 µM was 8.5%.

Consider `O=C(O)c1cc2c([nH]c3ccccc32)c([C@@H](O)CO)n1` [DICHOTOMINE B], for which the inhibition at 100 µM in the assay with RBL-2H3 [1] was 1.2%.
